This note sets out measurements from PubChem BioAssay AID624097 (The Scripps Research Institute Molecular Screening Center, 2012).

As a reminder, the MIC is the smallest concentration in the dilution series that meets the test's criterion for growth inhibition.

Several values for one entry are separate records, joined by “and”; a condition that tells them apart may be missing. Equal entries are not always repeated. Activity calls are given as the source filed them.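 The calls were made as follows: active = lowest compound dose that cuts the imipenem minimum inhibitory concentration fourfold is 10 µM or below; inactive = that dose above 10 µM or never reached.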

One experiment concerns E. coli BL21 IMP-1, imipenem synergy, OD590, 18 h. Description: imipenem potentiation in IMP-1-expressing E. coli, late-stage follow-up, VIM-2 MBL inhibitor project, E. coli BL21, powder samples (AID 624097).
Conditions: not given
In short, it runs like this: (§1)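 Signal: turbidity by absorbance at 590 nm, MIC per CLSI / Test system: IMP-1-transformed E. coli BL21 bacteria / Also added: imipenem in two-fold dilution series / Times: ≥18 h growth at 37 °C, aerobic / Medium: Mueller-Hinton broth, cation-adjusted (CAMHB) / Dosing: compound two-fold dilutions in checkerboard grid versus imipenem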
Take `CC(C)(C)OC(=O)N1CCN(NC(=O)CN2C(=O)/C(=C/c3c(Cl)ccc(Cl)c3Cl)SC2=S)CC1`: the minimal inhibitory concentration (MIC) was 3.12 µM.

In the case of `O=C(CN1C(=O)/C(=C/c2c(Cl)ccc(Cl)c2Cl)SC1=S)NCc1ccccn1`, the MIC was 0.781 µM.

For the compound `O=C(CN1C(=O)/C(=C/c2c(Cl)ccc(Cl)c2Cl)SC1=S)NN1CCNCC1`, the MIC is 25 µM (inactive).

On to `CN1CCN(NC(=O)CN2C(=O)/C(=C/c3c(Cl)ccc(Cl)c3Cl)SC2=S)CC1`, for which the minimum inhibitory concentration (MIC) was 0.781 µM and 1.56 µM.

For the compound `CN1CCN(NC(=O)CN2C(=O)/C(=C/c3c(Cl)cccc3Cl)SC2=S)CC1`, the minimal inhibitory concentration (MIC) is 25 µM (inactive) and 3.12 µM.

`CN1CCN(C(=O)CN2C(=O)/C(=C/c3c(Cl)ccc(Cl)c3Cl)SC2=S)CC1`: the MIC was 0.781 µM.

System in the next experiment: not listed separately
The description is as above. Particulars: E. coli BL21 IMP-1, imipenem synergy, OD590, 18 h; measured here: max imipenem fold potentiation; stronger effect = higher value. The essentials: as §1
As for `CN1CCN(C(=O)CN2C(=O)/C(=C/c3c(Cl)ccc(Cl)c3Cl)SC2=S)CC1`, the fold potentiation was 8.
